Measurements collected from several papers.
Compare with care: the assays were run in different laboratories.
Target: Serine/threonine-protein kinase 24 (STK24, Homo sapiens, UniProt Q9Y6E0)

| SMILES | assay | setting | remaining binding |
| --- | --- | --- | --- |
| O=C(c1ccc(Nc2ncc(Cl)c(-c3ccc(Cl)s3)n2)cc1)N1CCC(N2CCCC2)CC1 | binding, competition with immobilised ligand | 1 µM | 44% |
| CCCCN(CCCC)C(=O)CN1C[C@@H](c2cc(OC)c3c(c2)OCO3)[C@H](C(=O)O)[C@H]1CC(C)(C)CCC | cell-free assay, competition with immobilised ligand | 1 µM | 93.9% |
| COc1cnc(Nc2cccc(S(N)(=O)=O)c2)nc1N1CCN(c2ccccc2)C(=O)C1 | binding, competition with immobilised ligand | 1 µM | 97% |
| CN(C(=O)c1ccccc1)c1cc(N(C)c2ccc3c(c2)CCc2ccc(C(=O)NCCN4CCOCC4)cc2C3=O)ccc1F | cell-free assay, competition with immobilised ligand | 1 µM | 100% |
| CC1CCCN1c1nccc(-c2cnn3ncccc23)n1 (stereo not shown) | binding | 1 µM | 100% |
| CCS(=O)(=O)c1cc2cc(C[C@](O)(CC(C)(C)c3ccc(F)cc3C(N)=O)C(F)(F)F)[nH]c2cn1 | cell-free assay, competition with immobilised ligand | 1 µM | 86% |
| COc1cnc(Nc2cccc(S(N)(=O)=O)c2)nc1N1CCN(c2ccccc2)CC1 | binding, competition with immobilised ligand | 1 µM | 82% |
| F[C@@H]1CCN(c2nccc(-c3cnn4ncccc34)n2)C1 | binding | 1 µM | 93% |
| Cc1cnc(Nc2ccc(C(=O)N3CCC(N4CCCC4)CC3)cc2)nc1-c1cc2ccccc2s1 | binding, competition with immobilised ligand | 1 µM | 84% |
| N[C@@H]1CCN(c2nccc(-c3cnn4ncccc34)n2)C1 | binding | 1 µM | 100% |
| COc1ncc2cc3ccccc3nc2c1C#N | cell-free assay, competition with immobilised ligand | 5 µM | 97% |
| O=C(NCc1ncc(C(F)(F)F)cc1Cl)c1ccc2c(c1)C1(CCS(=O)(=O)CC1)[C@@H](C1CC1)N2S(=O)(=O)c1ccc(F)cc1 | cell-free assay, competition with immobilised ligand | 1 µM | 100% |
| O=C(NCC1CCOCC1)c1n[nH]cc1NC(=O)c1c(F)cccc1F | binding, competition with immobilised ligand | 1 µM | 89% |
| Nc1ncc2c(n1)-c1c([nH]c3ccc(C#CC4CC4)cc13)CCCC2 | binding, competition with immobilised ligand | 1 µM | 80% |
| O=C(NCCCN1CCOCC1)c1ccc(Nc2ncc(Cl)c(-c3ccc(Cl)s3)n2)cc1 | binding, competition with immobilised ligand | 1 µM | 17% |
| C[C@@H]1CCN(c2nccc(-c3cnn4ncccc34)n2)C1 | binding | 1 µM | 63% |
| CS(=O)(=O)NCC[C@H](NC(=O)c1cncc2c1cnn2-c1ccc(F)cc1)c1ccnc(S(C)(=O)=O)c1 | cell-free assay, competition with immobilised ligand | 1 µM | 100% |
| c1cnn2ncc(-c3ccnc(N4CCC45COC5)n3)c2c1 | binding | 1 µM | 74% |
| CCN1CCN(Cc2ccc(C(=O)Nc3ccc(C)c(Oc4ccc5c(c4)CC(=O)N5)c3)cc2C(F)(F)F)CC1 | binding, competition with immobilised ligand | 1 µM | 94% |
